The species named for experiment [1] is Canis familiaris. Put plainly: Normalized FMR Concentration in anterior wall of heart of phenol treated canine myocardium. The class given is functional, Canis lupus familiaris. In short, it runs like this:
(§1)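 Mongrel dogs, LV anterior epicardium (LAD region) painted with 88% phenol in ethanol (v/v); 4–7 days later FMR iv, killed 1 h post by pentobarbital/KCl overdose. LV cut into ~1 cm transverse slices, then radial segments, gamma counted; % kg dose/g normalized to highest-activity segment (atria = 100%). Affected area = mean of three lowest contiguous segments in each of two midbasal slices; controls N = 3, treated N = 5.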

The species named for experiment [2] is Canis familiaris. Put plainly: Normalized FMR Concentration in posterior wall of heart of phenol treated canine myocardium. The format is functional, Canis lupus familiaris. In short, it runs like this: as §1
In experiment [3] the test system is Canis familiaris. Put plainly: Tissue concentration in dog liver after iv administration. The format is functional, Canis lupus familiaris. In short, it runs like this: (§2)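 Mongrel dogs (two female, 15.0 and 18.6 kg, 0.45 mCi; two male, 2.0 mCi) given FMR as iv cephalic-vein bolus in 2.0 mL sterile 0.15 M acetate buffer, pH 4.5. Killed 1 h later by iv pentobarbital; tissues washed in saline, blotted, weighed, gamma counted 1 min. Expressed as % kg dose/g, N = 4 (muscle, pancreas, kidney N = 2).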

The test system of experiment [4] is Canis familiaris. The experiment is described as follows: Tissue concentration in dog adrenal medulla after iv administration. The class given is functional, Canis lupus familiaris. In short, it runs like this: as §2
The subject of experiment [5] is Canis familiaris. The experiment is described as follows: Tissue concentration in dog blood after iv administration. The class given is functional, Canis lupus familiaris. In short, it runs like this:
as §2

Experiment [6] concerns Canis familiaris. Put plainly: Tissue concentration in dog kidney after iv administration. The format is functional, Canis lupus familiaris. In short, it runs like this: as §2
Experiment [7] concerns Canis familiaris. The experiment is described as follows: Tissue concentration in dog left atrium after iv administration. The format is functional, Canis lupus familiaris, Cardiac atrium. In short, it runs like this: as §2
In experiment [8] the test system is Canis familiaris. The experiment is described as follows: Tissue concentration in dog left ventricle after iv administration. The class given is functional, Canis lupus familiaris, Heart left ventricle. In short, it runs like this: as §2
Experiment [9] has as its system Canis familiaris. The experiment is described as follows: Tissue concentration in dog lung after iv administration. The format is functional, Canis lupus familiaris. In short, it runs like this: as §2
For experiment [10], the system named is Canis familiaris. Put plainly: Tissue concentration in dog muscle after iv administration. The format is functional, Canis lupus familiaris. In short, it runs like this: as §2
For experiment [11], the system named is Canis familiaris. Put plainly: Tissue concentration in dog pancreas after iv administration. The format is functional, Canis lupus familiaris. In short, it runs like this:
as §2

Experiment [12] has as its system Canis familiaris. The experiment is described as follows: Tissue concentration in dog right atrium after iv administration. The format is functional, Canis lupus familiaris, Cardiac atrium. In short, it runs like this:
as §2

In experiment [13] the test system is Canis familiaris. The experiment is described as follows: Tissue concentration in dog right ventricle after iv administration. The class given is functional, Canis lupus familiaris, Heart right ventricle. In short, it runs like this: as §2
The test system of experiment [14] is Canis familiaris. The experiment is described as follows: Tissue concentration in dog spleen after iv administration. The class given is functional, Canis lupus familiaris. In short, it runs like this: as §2
The subject of experiment [15] is Canis familiaris. The experiment is described as follows: Tissue concentration of the compound in dog adrenal cortex after iv administration. The class given is functional, Canis lupus familiaris. In short, it runs like this:
as §2

In experiment [16] the test system is Canis familiaris. The experiment is described as follows: Tissue concentration in dog heart after iv administration. The class given is functional, Canis lupus familiaris.
For experiment [17], the system named is Canis familiaris. Put plainly: Tissue concentration in dog left ventricle to blood ratio after iv administration. The format is functional, Canis lupus familiaris. In short, it runs like this:
as §2

Experiment [18] concerns Canis familiaris. The experiment is described as follows: Tissue concentration in dog thyroid after iv administration. The format is functional, Canis lupus familiaris, Thyroid gland.
For experiment [19], the species on record is Canis familiaris. Put plainly: Concentration of Endogenous NE and FMR from Midbasal Slices of Phenol-Treated Canine in anterior wall. The format is functional, organism-based. The conditions noted are these: Canis lupus familiaris. In short, it runs like this:
(§3)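 Phenol-painted (88% phenol in ethanol, epicardial LV anterior wall near LAD) dogs, 4–7 days post surgery; sacrificed 1 h after iv FMR by pentobarbital/KCl overdose. Midbasal LV slices cut into radial segments, gamma counted; homogenized in cold 0.4 M perchloric acid, NE by HPLC-fluorescence. FMR normalized to highest-activity segment = 100%. Three lowest contiguous segments per slice averaged versus opposed segments; Student's t test.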

For experiment [20], the species on record is Canis familiaris. The experiment is described as follows: Concentration of Endogenous NE and FMR from Midbasal Slices of Phenol-Treated Canine in posterior wall. The class given is functional, organism-based. The conditions noted are these: Canis lupus familiaris. In short, it runs like this:
as §3

Experiment [21] relates to Rattus norvegicus. The experiment is described as follows: Neuronal selectivity expressed as Concentration in blood after iv administration in rat, pretreated with 6-hydroxydopamine (control = 0.065+/-0.005). The class given is functional, organism-based. The conditions noted are these: tested as the 3H-labelled form.
The subject of experiment [22] is Rattus norvegicus. The experiment is described as follows: Neuronal selectivity expressed as Concentration in spleen after iv administration in rat, pretreated with 6-hydroxydopamine (control = 0.85+/-0.005). The conditions noted are these: tested as the 3H-labelled form. The format is functional, organism-based.
Experiment [23] concerns Rattus norvegicus. Put plainly: Neuronal selectivity expressed as Concentration in left atrium after iv administration in rat, pretreated with 6-hydroxydopamine (control =4.75+/-0.28). The conditions noted are these: Cardiac atrium, tested as the 3H-labelled form.
The subject of experiment [24] is Rattus norvegicus. Put plainly: Neuronal selectivity expressed as Concentration in rigt atrium after iv administration in rat, pretreated with 6-hydroxydopamine (control = 4.86+/-0.68). The conditions noted are these: Cardiac atrium, tested as the 3H-labelled form.
Experiment [25] concerns Rattus norvegicus. The experiment is described as follows: Neuronal selectivity expressed as Concentration in left ventricle after iv administration in rat, pretreated with 6-hydroxydopamine (control = 4.10+/-0.23). The conditions noted are these: Heart left ventricle, tested as the 3H-labelled form.
In experiment [26] the test system is Rattus norvegicus. The experiment is described as follows: Neuronal selectivity expressed as Concentration in right ventricle after iv administration in rat, pretreated with 6-hydroxydopamine (control = 4.86+/-0.24). The conditions noted are these: Heart right ventricle, tested as the 3H-labelled form.

The record followed here is ChEMBL document CHEMBL1124727, “Neuronal mapping of the heart with 6-[18F]fluorometaraminol” (1990).

As to `CC(N)C(O)c1cc(O)ccc1F` (centres undefined), the “[3H] concentration” value in the experiment filed under Canis familiaris [1] is 14.5 % kg dose g-1; in the experiment listed under Canis familiaris [2], 53.8 % kg dose g-1; in the experiment on Canis familiaris [3] it was 0.33 % kg dose g-1; with Canis familiaris [4], 9.89 % kg dose g-1; with Canis familiaris [5] it was 0.04 % kg dose g-1; in the experiment with Canis familiaris [6] it was 0.41 % kg dose g-1. In addition, the “[3H] concentration” value turned out to be 1.54 % kg dose g-1 with Canis familiaris [7]; 1.24 % kg dose g-1 with Canis familiaris [8]; 0.26 % kg dose g-1 in the experiment on Canis familiaris [9]; 0.07 % kg dose g-1 in the experiment with Canis familiaris [10]; 0.6 % kg dose g-1 in the experiment with Canis familiaris [11]; 1.44 % kg dose g-1 in the experiment with Canis familiaris [12]. For the same compound, the figures for the “[3H] concentration” value in the experiment with Canis familiaris [13], in the experiment with Canis familiaris [14] and in the experiment on Canis familiaris [15] were 0.89 % kg dose g-1, 0.69 % kg dose g-1 and 0.59 % kg dose g-1, respectively.

Consider `CC(N)C(O)c1ccc(I)c(O)c1` (centres undefined), for which the “[3H] concentration” value with Canis familiaris [3] is on record as 0.5 % kg dose g-1; in the experiment on Canis familiaris [4], 0.45 % kg dose g-1; with Canis familiaris [5], 0.04 % kg dose g-1; in the experiment with Canis familiaris [16], 0.17 % kg dose g-1; in the experiment on Canis familiaris [17] it was 4 % kg dose g-1; in the experiment on Canis familiaris [9] it was 0.25 % kg dose g-1. Also, the “[3H] concentration” value with Canis familiaris [14] is 0.26 % kg dose g-1; in the experiment with Canis familiaris [18] it was 0.2 % kg dose g-1.

For `CC(N)C(O)c1cc(O)ccc1I` (centres undefined), the “[3H] concentration” value with Canis familiaris [3] was 0.49 % kg dose g-1; with Canis familiaris [4] it was 0.2 % kg dose g-1; with Canis familiaris [5] it was 0.05 % kg dose g-1; with Canis familiaris [16] it was 0.05 % kg dose g-1; with Canis familiaris [17], 1 % kg dose g-1; in the experiment on Canis familiaris [9] it was 0.26 % kg dose g-1. In addition, the “[3H] concentration” value with Canis familiaris [14] is 0.08 % kg dose g-1; with Canis familiaris [18] it was 0.06 % kg dose g-1.

Consider `NC[C@H](O)c1ccc(O)c(O)c1`, for which the Concentration in the experiment filed under Canis familiaris [19] is 303 ng/g; in the experiment filed under Canis familiaris [20], 1460 ng/g; with Rattus norvegicus [21], 0.052 % dose g-1; in the experiment on Rattus norvegicus [22] it was 0.25 % dose g-1; in the experiment on Rattus norvegicus [23], 0.39 % dose g-1; with Rattus norvegicus [24], 0.29 % dose g-1. Further, the Concentration in the experiment on Rattus norvegicus [25] came out at 0.6 % dose g-1; in the experiment with Rattus norvegicus [26], 0.41 % dose g-1.
